Laboratory results published in ChEMBL document CHEMBL4219177, “Synthesis and evaluation of the antibacterial activities of aryl substituted dihydrotriazine derivatives” (Bioorg Med Chem Lett, 2018).
Converted amounts (≈) assume the structure as drawn.

Assays:
Streptococcus mutans = assay: Antibacterial activity against Streptococcus mutans 3289 after 24 hrs by two-fold serial dilution method; format: functional; conditions: Streptococcus mutans, 3289, 24 h
Candida albicans = assay: Antifungal activity against Candida albicans 7535 after 24 hrs by two-fold serial dilution method; format: functional; conditions: Candida albicans, 7535, 24 h
Pseudomonas aeruginosa = assay: Antibacterial activity against Pseudomonas aeruginosa 2742 after 24 hrs by two-fold serial dilution method; format: functional; conditions: Pseudomonas aeruginosa, 2742, 24 h
Summary of the method: (§1)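 Bacteria grown to mid-log phase in Mueller-Hinton broth, diluted 1000-fold, and inoculated at 10^5 CFU/mL. Compounds were dissolved in DMSO (final ≤0.05%) and two-fold serially diluted. MIC was the lowest concentration giving complete growth inhibition after 24 h at 37 °C, with growth read as absorbance at 650 nm. Each experiment was run three times.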

Escherichia coli [1] = assay: Antibacterial activity against Escherichia coli 1924 after 24 hrs by two-fold serial dilution method; format: functional; conditions: Escherichia coli, 1924, 24 h; summary of the method: as §1
Salmonella typhimurium = assay: Antibacterial activity against Salmonella typhimurium 2421 after 24 hrs by two-fold serial dilution method; format: functional, Salmonella enterica subsp. enterica serovar Typhimurium; conditions: Salmonella enterica, 2421, 24 h; summary of the method: as §1
Staphylococcus aureus [2] = assay: Antibacterial activity against quinolone-resistant Staphylococcus aureus isolate CCARM 3505 after 24 hrs by two-fold serial dilution method; format: functional; conditions: isolate CCARM 3505, 24 h
Summary of the method: (§2)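 Broth microdilution MIC. Bacteria were grown to mid-log phase in Mueller-Hinton broth, diluted 1000-fold, and inoculated at 10^5 CFU/mL. Compounds in DMSO (final ≤0.05%) were tested as two-fold serial dilutions from 64 to 0.25. Plates were incubated 24 h at 37 °C and growth read as absorbance at 650 nm. MIC = concentration completely inhibiting growth. Experiments were run three times.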

Staphylococcus aureus [3] = assay: Antibacterial activity against methicillin-resistant Staphylococcus aureus isolate CCARM 3167 after 24 hrs by two-fold serial dilution method; format: functional; conditions: isolate CCARM 3167, 24 h
Staphylococcus aureus [4] = assay: Antibacterial activity against Staphylococcus aureus 4220 after 24 hrs by two-fold serial dilution method; format: functional; conditions: RN4220, 24 h; summary of the method: as §2
[5] = molecular target: Dihydrofolate reductase (Staphylococcus aureus) (UniProt P0A017); assay: Inhibition of Staphylococcus aureus DHFR at 10 uM after 1.5 hrs by ELISA relative to control; conditions: Staphylococcus aureus subsp. aureus RN4220
Dihydrofolate reductase (Staphylococcus aureus), sequence (P0A017 2-159 limits assumed): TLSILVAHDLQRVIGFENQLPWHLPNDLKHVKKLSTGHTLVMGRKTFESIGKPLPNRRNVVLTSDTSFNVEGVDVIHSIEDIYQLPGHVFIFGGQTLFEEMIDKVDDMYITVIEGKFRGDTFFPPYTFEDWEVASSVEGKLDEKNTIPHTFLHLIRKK

Staphylococcus aureus [6] = assay: Potency index, ratio of moxifloxacin MIC to compound MIC for quinolone-resistant Staphylococcus aureus isolate CCARM 3505; format: functional
Staphylococcus aureus [7] = assay: Potency index, ratio of gatifloxacin MIC to compound MIC for quinolone-resistant Staphylococcus aureus isolate CCARM 3505; format: functional
L02 = assay: Cytotoxicity against human L02 cells assessed as growth inhibition after 24 hrs by MTT assay; format: cell-based; conditions: L02, 24 h
Escherichia coli [8] = assay: Potency index, ratio of moxifloxacin MIC to compound MIC for Escherichia coli 1924; format: functional
Escherichia coli [9] = assay: Potency index, ratio of gatifloxacin MIC to compound MIC for Escherichia coli 1924; format: functional

Row | Compound | MIC (Streptococcus mutans) | MIC (Candida albicans) | MIC (Pseudomonas aeruginosa) | MIC (Escherichia coli [1]) | MIC (Salmonella typhimurium) | MIC (Staphylococcus aureus [2]) | MIC (Staphylococcus aureus [3]) | MIC (Staphylococcus aureus [4]) | inhibition [5] | Ratio (Staphylococcus aureus [6]) | Ratio (Staphylococcus aureus [7]) | IC50 (L02) | Ratio (Escherichia coli [8]) | Ratio (Escherichia coli [9])
1 | CN(C)C1=NC(c2ccc3cc(OCc4ccccc4F)ccc3c2)N=C(N)N1 (stereo not given) | 4 µg/mL (≈ 10.2 µM) | 4 µg/mL (≈ 10.2 µM) | 64 µg/mL (≈ 163 µM) | 4 µg/mL (≈ 10.2 µM) | 64 µg/mL (≈ 163 µM) | 4 µg/mL (≈ 10.2 µM) | 2 µg/mL | 2 µg/mL | – | – | – | – | – | –
2 | CN(C)C1=NC(c2ccc(/C=C/C(=O)c3ccc(Br)cc3)cc2)N=C(N)N1 (stereo not given) | 16 µg/mL (≈ 37.5 µM) | 16 µg/mL (≈ 37.5 µM) | > 64 µg/mL | 16 µg/mL (≈ 37.5 µM) | > 64 µg/mL | 8 µg/mL (≈ 18.8 µM) | 8 µg/mL | 16 µg/mL | – | – | – | – | – | –
3 | CN(C)C1=NC(c2ccc(/C=C/C(=O)c3ccc(F)cc3)cc2)N=C(N)N1 (stereo not given) | 16 µg/mL (≈ 43.8 µM) | 32 µg/mL (≈ 87.6 µM) | > 64 µg/mL | 32 µg/mL (≈ 87.6 µM) | > 64 µg/mL | 32 µg/mL (≈ 87.6 µM) | 32 µg/mL | 32 µg/mL | – | – | – | – | – | –
4 | CN(C)C1=NC(c2ccc(/C=C/C(=O)c3ccccc3Br)cc2)N=C(N)N1 (stereo not given) | 16 µg/mL (≈ 37.5 µM) | 32 µg/mL (≈ 75.1 µM) | > 64 µg/mL | 64 µg/mL (≈ 150 µM) | > 64 µg/mL | 32 µg/mL (≈ 75.1 µM) | 32 µg/mL | 64 µg/mL | – | – | – | – | – | –
5 | COc1c(N2C[C@@H]3CCCN[C@@H]3C2)c(F)cc2c(=O)c(C(=O)O)cn(C3CC3)c12 [MOXIFLOXACIN] | – | – | 0.5 µg/mL (≈ 1.25 µM) | – | – | 1 µg/mL (≈ 2.49 µM) | – | 4 µg/mL | – | – | – | – | – | –
6 | CN(C)C1=NC(c2ccc3cc(OCc4ccc(Cl)cc4Cl)ccc3c2)N=C(N)N1 (stereo not given) | 1 µg/mL (≈ 2.26 µM) | 1 µg/mL (≈ 2.26 µM) | 64 µg/mL (≈ 145 µM) | 0.5 µg/mL (≈ 1.13 µM) | 64 µg/mL (≈ 145 µM) | 0.5 µg/mL (≈ 1.13 µM) | 2.27 µM | 1.13 µM | 58% | 8 | 16 | 58.9 µM | 4 | 4
7 | COc1c(N2CCNC(C)C2)c(F)cc2c(=O)c(C(=O)O)cn(C3CC3)c12 (stereo not given) [GATIFLOXACIN] | 0.25 µg/mL (≈ 0.666 µM) | 0.5 µg/mL (≈ 1.33 µM) | 1 µg/mL (≈ 2.66 µM) | 2 µg/mL (≈ 5.33 µM) | – | 8 µg/mL (≈ 21.3 µM) | 2 µg/mL | 0.25 µg/mL | – | – | – | – | – | –
8 | CN(C)C1=NC(c2ccc(/C=C/C(=O)c3ccc(Cl)cc3Cl)cc2)N=C(N)N1 (stereo not given) | 4 µg/mL (≈ 9.61 µM) | 8 µg/mL (≈ 19.2 µM) | 64 µg/mL (≈ 154 µM) | 8 µg/mL (≈ 19.2 µM) | > 64 µg/mL | 8 µg/mL (≈ 19.2 µM) | 19.3 µM | 19.3 µM | – | – | – | 45.1 µM | – | –
9 | CN(C)C1=NC(c2ccc3cc(OCc4ccccc4)ccc3c2)N=C(N)N1 (stereo not given) | 8 µg/mL (≈ 21.4 µM) | 8 µg/mL (≈ 21.4 µM) | > 64 µg/mL | 8 µg/mL (≈ 21.4 µM) | > 64 µg/mL | 8 µg/mL (≈ 21.4 µM) | 8 µg/mL | 16 µg/mL | – | – | – | – | – | –
10 | CN(C)C1=NC(c2ccc3cc(OCC(=O)c4ccccc4)ccc3c2)N=C(N)N1 (stereo not given) | 64 µg/mL (≈ 159 µM) | 32 µg/mL (≈ 79.7 µM) | > 64 µg/mL | 64 µg/mL (≈ 159 µM) | > 64 µg/mL | 32 µg/mL (≈ 79.7 µM) | 32 µg/mL | 32 µg/mL | – | – | – | – | – | –
11 | Cc1ccc(C(=O)/C=C/c2ccc(C3N=C(N)NC(N(C)C)=N3)cc2)cc1 (stereo not given) | 16 µg/mL (≈ 44.3 µM) | 16 µg/mL (≈ 44.3 µM) | > 64 µg/mL | 32 µg/mL (≈ 88.5 µM) | > 64 µg/mL | 16 µg/mL (≈ 44.3 µM) | 16 µg/mL | 32 µg/mL | – | – | – | – | – | –
12 | COc1cccc(C(=O)/C=C/c2ccc(C3N=C(N)NC(N(C)C)=N3)cc2)c1 (stereo not given) | 16 µg/mL (≈ 42.4 µM) | 16 µg/mL (≈ 42.4 µM) | > 64 µg/mL | 16 µg/mL (≈ 42.4 µM) | > 64 µg/mL | 16 µg/mL (≈ 42.4 µM) | 16 µg/mL | 32 µg/mL | – | – | – | – | – | –
13 | Cc1ccc(COc2ccc(C3N=C(N)NC(N(C)C)=N3)cc2)cc1 (stereo not given) | 16 µg/mL (≈ 47.4 µM) | 16 µg/mL (≈ 47.4 µM) | > 64 µg/mL | 16 µg/mL (≈ 47.4 µM) | > 64 µg/mL | 32 µg/mL (≈ 94.8 µM) | 32 µg/mL | 32 µg/mL | – | – | – | – | – | –
